# CHRM5 antagonist – human M5 muscarinic receptor antagonists, primary screen, CHO cells, Fluo-8 calcium fluorescence. Muscarinic acetylcholine receptor M5 (Homo sapiens), P08912. CHO-hM5 cells, ACh EC80. inhibition, % at 3 µM. actives 0.59% (n = 360,000);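 active means inhibition above a per-plate cutoff, the mean of that plate's test compounds plus 3 SD, cut at about 27% in these data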;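 further: 0% = acetylcholine EC80 with DMSO and 100% = DMSO without agonist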
# Target sequence (P08912 whole entry, looked up): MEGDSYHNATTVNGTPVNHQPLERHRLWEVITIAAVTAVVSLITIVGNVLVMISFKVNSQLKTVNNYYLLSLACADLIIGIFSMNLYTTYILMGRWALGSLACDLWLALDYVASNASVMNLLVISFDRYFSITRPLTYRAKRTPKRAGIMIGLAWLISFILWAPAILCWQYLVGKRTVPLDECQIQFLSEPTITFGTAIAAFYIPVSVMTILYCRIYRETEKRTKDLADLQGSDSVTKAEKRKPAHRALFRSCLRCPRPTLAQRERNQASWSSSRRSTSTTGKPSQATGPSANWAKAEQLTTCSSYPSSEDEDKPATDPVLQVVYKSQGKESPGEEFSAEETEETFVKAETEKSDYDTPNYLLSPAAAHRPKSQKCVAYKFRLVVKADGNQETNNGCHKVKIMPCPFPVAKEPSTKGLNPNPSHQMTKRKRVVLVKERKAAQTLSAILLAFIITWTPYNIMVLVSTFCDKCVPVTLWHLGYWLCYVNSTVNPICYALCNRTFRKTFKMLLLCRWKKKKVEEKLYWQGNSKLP
# CHRM4 antagonist – human M4 muscarinic receptor antagonists, primary screen, CHO cells, Fluo-8 calcium fluorescence. Muscarinic acetylcholine receptor M4 (Homo sapiens), P08173. CHO-hM4 cells, ACh EC80. inhibition, % at 3 µM. actives 0.73% (n = 360,000). AID 624125, 2012;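 active means inhibition above its plate's cutoff, the mean inhibition of sample wells plus 3 SD, cut at about 27% in these data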;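 further: 0% = acetylcholine EC80 with DMSO and 100% = DMSO without agonist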
# CHRM4 PAM – human M4 muscarinic receptor positive allosteric modulators, primary screen, CHO-K1 cells, Fluo-8 calcium fluorescence | activation, % at 3 µM | AID 624126, 2012 | CHO-K1 hM4/Gqi5, ACh EC20; 0% = ACh EC20, 100% = maximal ACh | actives 0.4% (n = 360,000);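 active means activation above its plate's cutoff, the mean activation of sample wells plus 3 SD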
# CHRM4 agonist – human M4 muscarinic receptor agonists, primary screen, CHO-K1 cells, Fluo-8 calcium fluorescence; Muscarinic acetylcholine receptor M4 (Homo sapiens), P08173; CHO-K1 hM4/Gqi5; vehicle 0%, full acetylcholine response 100%; actives 0.14% (n = 360,000); activation, % at 3 µM;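 active means activation above the run mean over all test wells plus 3 SD, cut at about 32% in these data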;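 further: peak over basal fluorescence ratio per well then scaled between controls; 0% = DMSO wells and 100% = acetylcholine at EC100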
# M5 ag – human M5 muscarinic receptor agonists, primary screen, CHO-K1 cells, Fluo-8 calcium fluorescence; CHO-K1 hM5 cells; 0% DMSO wells, 100% maximal acetylcholine response; actives 0.19% (n = 360,000); Muscarinic acetylcholine receptor M5 (Homo sapiens), P08912; activation, % at 3 µM;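 active means activation above the run's mean over test compounds plus 3 SD, cut at about 23% in these data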;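 further: signal is peak over basal fluorescence ratio across the kinetic read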
# M5 PAM – human M5 muscarinic receptor positive allosteric modulators, primary screen, CHO-K1 cells, Fluo-8 calcium fluorescence. Muscarinic acetylcholine receptor M5 (Homo sapiens), P08912. CHO-K1 hM5, ACh EC20 PAM; 0% = ACh EC20, 100% = ACh EC100. activation, % at 3 µM. actives 0.3% (n = 360,000);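 active means activation above the run cutoff, the mean activation of all test compounds plus 3 SD, cut at about 18% in these data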
#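 System: CHO-K1 cell line with stable human muscarinic M5 receptor expression | Also added: EC20 acetylcholine as agonist stimulus | Compound: One concentration, 3 µM final (nominal) | Timing: Fluo-8 loading 80 min at 37 °C plus 30 min room temperature | Measured by: Fluo-8 calcium dye fluorescence, kinetic read | Read-out basis: % activation, ACh-normalized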
# Starred values were filed as active, the others as inactive. Sampled rows, rich in hits. Any-hit rate of the full collection: about 1.9%.
SMILES,CHRM5 antagonist,CHRM4 antagonist,CHRM4 PAM,CHRM4 agonist,M5 ag,M5 PAM
C[C@]12CCC(=O)C=C1CC[C@@H]1[C@@H]2CC[C@@]2(C)[C@H]1CC[C@@]21CCC(=O)O1,-6,30*,-20,6,-8,-10
O=C(CSc1nnc(-c2cccnc2)o1)Nc1ccccc1F,15,-7,8,1,1,-5
CC(C)(C)C1CCC(CN2C(Nc3ccccc3)=NC[C@@H]2Cc2ccccc2)CC1 (stereo partly drawn),28*,50*,-14,23,-1,-20
CCN(CC(=O)Nc1ccc2c(c1)OCCO2)C(=O)/C=C/c1cccc(OC)c1OC,-13,-15,23,4,25*,11
O=C(NNC(=O)c1cc2cc3ccccc3nc2s1)c1cccc(Cl)c1,5,3,30*,1,-2,13
COc1cc(CNc2ncnc3c2ncn3[C@H]2CN(Cc3cc(OC)c(OC)c(OC)c3)C[C@@H](CO)O2)cc(OC)c1OC,-12,-21,22*,0,-1,2
CCCn1nnc2c(=O)oc3ccccc3c21,0,-5,2,0,-2,1
Cc1csc(NC(=O)CSc2nnc(-c3ccoc3C)o2)n1,-2,-17,9,3,-1,0
Cn1cc(Cl)c(C(=O)Nc2nc3ccc([N+](=O)[O-])cc3s2)n1,14,-4,9,0,0,22*
CCCCn1c(C)cc(C)c(S(=O)(=O)c2ccccc2C)c1=O,2,-5,-1,-1,-12,1
O=C(CCCN1C(=O)c2ccccc2C1=O)Nc1ccc(S(=O)(=O)N2CCCCC2)cc1,-7,-20,5,13,2,3
CC(C)N(C(=S)Nc1cccc(S(=O)(=O)N(C)C)c1)c1ccccc1,3,-1,2,1,5,19*
CCOC(=O)C1=C(COC(=O)CNS(=O)(=O)c2ccc(NC(C)=O)cc2)NC(=O)NC1C (stereo not drawn),7,-5,22*,2,2,0
O=C(Nc1ccc(Cl)cc1)N1CCC(c2nc(-c3ccc(F)cc3)no2)CC1,47*,19,-17,21,3,-24
CC(C)C[C@@H](CO)N(Cc1ccccc1)S(=O)(=O)N(Cc1ccccc1)[C@H](CO)CC(C)C,9,39*,-8,20,2,-20
Cc1ccc(-c2nn(C)c(=O)c3ccccc23)cc1CNC(=O)NC1CCCCC1,12,1,0,5,2,-5
CN(C)c1ccc(NC(=O)CN2CCC(N3CCCCC3)CC2)cc1,0,-17,7,1,-3,24*
Fc1ccc(-c2[nH]ncc2CN2CCN(c3ccc(F)cc3)CC2)cc1,5,2,-4,9,31*,2
CCn1c(SCC(=O)c2cc(C)n(CC3CCCO3)c2C)nc2ccccc21 (stereo not drawn),9,-9,-4,6,-6,-5
COCCCNC(=O)C1=CCN(S(=O)(=O)c2ccc(C)cc2)CC1,9,3,-3,12,-2,-8
CC1(C)Oc2ccc(C(=O)N/N=C/c3ccc(O)cc3)cc2NC1=O,12,7,-3,3,-1,5
CCOc1cc(CNCCc2ccc(S(N)(=O)=O)cc2)cc(Cl)c1OCc1ccccc1,21,46*,-5,30,14,-19
COc1cc(OC)cc(C(=O)N2CCC(n3c(C)nc4cc(F)ccc43)CC2)c1,-9,-16,14,9,-8,34*
O=C(O)c1ccccc1Cc1nc2cc(Cl)ccc2c(=O)[nH]1,13,8,-4,-1,2,6
O=C(NNC1CC(=O)N(c2ccc(Br)cc2)C1=O)c1cccs1 (stereo not drawn),-6,30*,16,2,3,4
SMILES,CHRM5 antagonist,CHRM4 antagonist,CHRM4 PAM,CHRM4 agonist,M5 ag,M5 PAM
Cc1nc2c(OCc3ccc(C(F)(F)F)cc3)cccn2c1N(C)Cc1cccs1,7,1,-15,4,0,-12
CCN(c1ccc(C)cc1)S(=O)(=O)c1nnc(NC(=O)c2ccco2)s1,-1,-44,20*,3,-4,-5
CN(C(=O)c1cccc(NC(=O)Cc2ccc(NC(=O)C3CCN(C(=O)C4CC4)CC3)cc2)c1)C1CCCC1,-7,2,0,1,0,5
Cc1ccc(S(=O)(=O)NCCCN2CCCC2)cc1,23,17,21*,6,-3,15
CCOc1cc(C)c(S(=O)(=O)Nc2ccc3cn[nH]c3c2)cc1C,30*,17,-2,14,9,-16
NC(c1csc(NC(=O)Nc2cccc(Cl)c2)n1)C1CCCCC1 (stereo not drawn),9,39*,1,38*,4,6
COc1cc2c3c(c1)C(C)=CC(C)(C)N3C(=O)C2=O,8,3,3,0,36*,-5
Cc1ccc(C(=O)OCC(=O)N(CC(C)C)c2c(N)n(Cc3ccccc3)c(=O)[nH]c2=O)s1,3,4,5,0,-3,4
CC(=O)c1cccc(NC(=O)c2ccc(C)o2)c1,10,10,-1,1,0,-3
O=C(CSc1nc2ccccc2s1)Nc1ccc(N2CCOCC2)c(Cl)c1,12,-3,3,6,3,-13
C1CC2CN(c3nc4nonc4nc3N3CCSCC3)CCN2C1 (stereo not drawn),0,9,-10,1,-8,-5
CC1CCCC(NC(=O)COC(=O)c2ccc([N+](=O)[O-])o2)C1C (stereo not drawn),20,7,-3,0,-3,-11
CCN1CCN(Cc2ccc(NC(=O)Nc3ccccc3)cc2)CC1,-3,-12,1,1,-2,-4
O=C(Cc1n[nH]c(=O)c2ccccc12)OCC(=O)c1ccc2c(c1)OCCO2,5,-4,6,5,3,-6
O=C(Nc1ccc(Cl)c(Cl)c1)OCc1cncs1,17,20,2,8,-4,-10
CCCCNC(=O)C1c2ccccc2OCC(=O)N1Cc1ccccc1 (stereo not drawn),-16,-11,23*,1,1,12

# From PubChem
